Source: PubChem BioAssay (several laboratories)
Most compounds without a hit are left out; they make up all but 5.4% or so of the library.
T cruzi inh: blocks replication of Trypanosoma cruzi; T. cruzi beta-gal in NIH3T3, luminescence, 90 h; inhibition, % (no concentration beside the values); hit rate 1.4% among 300,000; AID 1885;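 active = mean inhibition across valid replicates above about 55%, limit read from the data; inconclusive = mean below that limit but half or more replicates reach it; inactive = mean below it, under half of replicates reach it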;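 note: signal also drops with host cell toxicity which is not excluded here; higher percent means less beta-gal luminescence so fewer parasites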
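Test system: β-gal T. cruzi (Tulahuen C4) inside NIH/3T3 cells / Quantity: 5,000 cells/well / Measured by: luminescence from GalScreen with 0.05% NP40, read after 60 min / Medium: DMEM plus 2% FBS / Measure: parasite load inhibition, % / Reagent: Tulahuen C4 trypomastigotes, 5000/well / Schedule: co-culture of at least 90 h after 3 h attachment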
CSC inhib: cancer stem cell inhibition; cancer stem cell-like cells viability, luminescence; AID 2717; inhibition, % at 7.5 µM; hit rate 1.1% among 300,000; in the data active = inhibition above about 75%; inconclusive = no clear call, values can overlap the other calls; tested in HMLE shEcad cells
Mdm2-MdmX inh: human Mdm2/MdmX binding inhibition; SaOS-2 split-luciferase Mdm2/MdmX complementation, luminescence; inhibition, % at 8 µM; hit rate 3% among 330,000; AID 485346;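 active = inhibition of at least 50% at 8 µM in the primary screen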
aSyn 5UTR inh: 5' untranslated region of α-synuclein, MLPCN primary screen; alpha-synuclein 5'UTR reporter, inhibitor activity; inhibition, % (tested at 7.5 µM); hit rate 0.82% among 300,000; AID 1813; in the data active = inhibition above about 60%; inconclusive = no clear call, values can overlap the other calls;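 note: H4 neuroglioblastoma cells stably carrying SNCA 5'UTR luciferase fusion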
SKKanGAS inh: inhibitors of SKKanGAS S. pyogenes growth in kanamycin (SK-promoter or general growth effect). BacTiter-Glo, 6 h. inhibition, % at 7.5 µM. hit rate 1.3% among 300,000;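 active = mean replicate score, as percent of positive control median, at least 50; inconclusive = mean below 50 but one replicate at or above 50; inactive = mean and every replicate below 50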;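 note: strain carries kanamycin resistance gene driven by streptokinase promoter and grows in 40 µg/ml kanamycin; loss of luminescence reflects streptokinase promoter inhibition or plain growth inhibition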
Each line names hits and unclear results; the compound was inactive in the other large screens; ! = not confirmed by another sample.

O=C(Nc1ccc(Cl)cc1)c1cccc(S(=O)(=O)Nc2ccccn2)c1	none
CCCCN(C)CCNC(=O)C1CCN(S(=O)(=O)c2cccc3nsnc23)CC1	none
CC1(C)CC(=O)C=C(NCCN2CCN(C(=S)NC3CCCCC3)CC2)C1	none (no result: T cruzi inh, aSyn 5UTR inh)
O=C(Cc1n[nH]c(=O)c2ccccc12)Nc1cc(C(F)(F)F)ccc1-n1cncn1	none (no result: T cruzi inh, CSC inhib, aSyn 5UTR inh, SKKanGAS inh)
COc1ccc([C@H]2CC(=O)C=C(c3cc(F)ccc3OC)C2)cc1	none (no result: T cruzi inh, aSyn 5UTR inh, SKKanGAS inh)
Cc1ccc(NC(=O)CSCC(=O)Nc2cccc3ncccc23)cc1	none
O=C(c1cccc(COc2ccc(Cl)cc2Cl)c1)N1CCN(c2ccccn2)CC1	SKKanGAS inh 53
NNC(=O)CN1C(c2ccccc2Br)=Nc2ccc(Br)cc2C1c1ccccc1 (configuration not stated)	none (no result: CSC inhib)
CC(=O)Oc1ccccc1C(=O)NC(C)CCc1ccccc1 (configuration not stated)	none
CCCCc1ccc(/C(C)=N/Nc2cc(N3CCOCC3)nc(C)n2)cc1	T cruzi inh 61.9, CSC inhib 79.9
CC(OC(=O)Cc1n[nH]c(=O)c2ccccc12)C(=O)Nc1cc(Cl)cc(Cl)c1 (configuration not stated)	none
O=C(COc1ccc(Cl)cc1)NN=C1CCCCCCC1	none
O=C(O/N=C(\c1ccccc1)c1ccncc1)c1ccccc1Cl	none
O=C(Nc1nccs1)c1ccc(-c2cccc([N+](=O)[O-])c2)o1	none
COc1cccc(CN2C(=O)C3(C(C#N)=C(N)OC4=C3C(=O)CCC4)c3ccccc32)c1 (configuration not stated)	aSyn 5UTR inh 63
O=C(Nc1ccc(OCc2ccccc2)cc1)c1cccs1	CSC inhib 80
COCCNc1nc(N)c([N+](=O)[O-])c(NCc2ccccc2)n1	none
COc1ccc(Cl)cc1NS(=O)(=O)c1cccc(C(=O)NC2CC2)c1	none (no result: T cruzi inh, aSyn 5UTR inh, SKKanGAS inh)
O=C(NNC(=O)c1ccccc1O)c1ccc(NS(=O)(=O)c2ccc(F)c(F)c2)cc1	none
CCN(CC)CCNCc1ccc(-c2ccc(Cl)cc2)o1	CSC inhib 79
COc1cccc(/C=N/NC(=O)c2nc(-c3ccccc3)cc(-c3ccccc3)n2)c1	none
O=C(c1cc(-c2ccc(O)cc2)on1)N1CCN(c2ccc(F)cc2)CC1	CSC inhib 111
COc1cc(NC(C)CCCN)c2ncccc2c1 (configuration not stated)	CSC inhib 105
CN(C)c1ccc(C(=O)NNC(=O)c2ccc(Cl)cc2)cc1	none
O=C(Nc1nnc(-c2ccco2)o1)c1ccc(Cl)cc1	SKKanGAS inh 87
COc1ccc(C(=O)C2CCCN(Cc3cnc(N4CCOCC4)s3)C2)cc1F (configuration not stated)	none
CC(Oc1ccc(Cl)cc1Cl)C(=O)Nc1ccc(S(=O)(=O)Nc2cnc3ccccc3n2)cc1 (configuration not stated)	SKKanGAS inh 80
O=C(Nc1ccccc1-c1nc2ccccc2[nH]1)c1ccc(N2C(=O)CCC2=O)cc1	none
COc1ccc(/C=N/Nc2nncc3ccccc23)cc1	aSyn 5UTR inh 67
c1ccc(-n2c3ccccc3c3ccccc32)cc1	SKKanGAS inh 58.3
CC1(C)CSC(=NCc2ccccc2)N1C(=O)c1cccc([N+](=O)[O-])c1	none
CN(/N=C/c1ccc(O)cc1O)c1nc(-c2ccccc2)cc(-c2ccccc2)n1	T cruzi inh inconclusive, CSC inhib 89, SKKanGAS inh 71
CN(C)CCCNc1oc(-c2ccccc2Cl)nc1S(=O)(=O)c1ccc(F)cc1	T cruzi inh 62
CCc1ccc(-c2nc(CSCC(=O)NC3CC3)c(C)o2)cc1	aSyn 5UTR inh 71
CC(C)N1C(=O)/C(=C\c2nc3ccccc3c(=O)n2-c2ccccc2)c2ccccc21	T cruzi inh 71, CSC inhib 75 (no result: Mdm2-MdmX inh)
COc1cc(OC)c(C=O)c(OC(=O)N2CCOCC2)c1	CSC inhib 128
CN(C)CCC(=O)C(Cc1ccccc1)c1ccccc1 (configuration not stated)	T cruzi inh inconclusive, aSyn 5UTR inh 98.9
COc1cccc(NC(=O)Nc2nc(SC)ns2)c1	none
CCN1CC(CN(C)Cc2nc(-c3ccc(C(F)(F)F)cc3)oc2C)CC1=O (configuration not stated)	T cruzi inh 59
CCc1ccc2c(c1)C(c1ccc(N3CCOCC3)cc1)=NNC(c1ccncc1)=N2	T cruzi inh 59
Oc1ccccc1CNc1cccc2cccnc12	none
COCc1cc(C)nc2sc(C(=O)NN)c(-n3cccc3)c12	aSyn 5UTR inh 71
CCN(CC)C(=S)Sc1c(-c2ccccc2)c2cc(Cl)ccc2[nH]c1=O	SKKanGAS inh 92
COc1ccc(-c2cccc(-c3cc(=O)oc4ccc(C(C)(C)C)cc34)c2)cc1	none (no result: T cruzi inh, CSC inhib, aSyn 5UTR inh, SKKanGAS inh)
O=[N+]([O-])c1cnccc1Nc1cccc(F)c1	none
O=C(Nc1nnc(-c2ccccc2)o1)c1ccc(Cl)cc1	SKKanGAS inh 92
CCOc1cc(/C=N\NC(N)=O)cc(Br)c1OC(C)C	aSyn 5UTR inh 62
Cc1cc(C)n2nc(SC(C)C(=O)NC3CCCCC3C)nc2n1 (configuration not stated)	none
COc1cc(OC)cc(C(C(=O)NCc2ccccc2)N(Cc2ccco2)C(=O)c2ccno2)c1 (configuration not stated)	none
CN1CCc2c(sc3c2C(=O)NC(c2cn(Cc4ccccc4)c4ccccc24)N3)C1 (configuration not stated)	aSyn 5UTR inh 64
CN(C)CCCN(C(=O)c1ccc(S(=O)(=O)N(C)C)cc1)c1nc2cc3c(cc2s1)OCO3	none
O=C(Cc1ccc(S(=O)(=O)N2CCOCC2)s1)Nc1cc(C(F)(F)F)ccc1N1CCCC1	none
O=C(NC(C(=O)N/N=C/c1cc([N+](=O)[O-])ccc1O)c1n[nH]c(=O)c2ccccc12)c1ccccc1 (configuration not stated)	SKKanGAS inh 87 (no result: CSC inhib)
COCCCNC(=O)CCc1c(C)nc2c(c(C)nn2-c2ccccc2)c1C	none
CN(C)CCNc1oc(-c2ccccc2Cl)nc1S(=O)(=O)c1ccccc1	none (no result: T cruzi inh, aSyn 5UTR inh, SKKanGAS inh)
COC(=O)c1[nH]c2ccccc2c1NC(=O)CNC1CCCCC1	none
Cc1ccc([N+](=O)[O-])cc1NC(=O)CSc1n[nH]c(-c2cccnc2)n1	none
COc1ccc(-c2csc3ncnc(N4CCN(c5ccccc5Cl)CC4)c23)cc1	SKKanGAS inh 55
Cc1cc(Br)c(OCc2ccc(C(=O)N/N=C3\CC4CC=CC34)cc2)c(Br)c1 (configuration not stated)	SKKanGAS inh 68
CN(C)c1ccc(C(=O)Nc2nnc(-c3ccc(Cl)cc3)o2)cc1	SKKanGAS inh 91
CCC(C)/C(C)=N/NC(=O)c1ccc(COc2ccc(Cl)c(C)c2)cc1 (configuration not stated)	none (no result: T cruzi inh, Mdm2-MdmX inh, aSyn 5UTR inh, SKKanGAS inh)
COc1ccc(OC)c(NC(=O)CCCCCn2nnc3ccccc3c2=O)c1	none
CCN(CC)c1nc2c(c(=O)[nH]c(=O)n2C)n1CCCc1ccccc1	none
Nc1sc(-c2ccccc2)n[n+]1Cc1cccc2cccnc12	T cruzi inh 60, aSyn 5UTR inh inconclusive
Cn1ncc2c(NCc3ccccc3)ncnc21	none
CCOc1ccc(CNCCCSc2ncccn2)cc1	T cruzi inh 55
CN(C)S(=O)(=O)c1cccc(NC(=O)COC(=O)c2ccc3ccccc3n2)c1	none (no result: T cruzi inh, aSyn 5UTR inh, SKKanGAS inh)
CCOC(=O)c1ccc(N=c2sc(C(=O)OC)cc(=O)n2CCCN2CCOCC2)cc1	CSC inhib 101!
